Results on 8 molecules are retold here after ChEMBL document CHEMBL1156555, “Synthesis and anti-inflammatory activity of 2-aryloxy methyl oxazolines” (Bioorg Med Chem Lett, 2008).

Series [1] relates to Rattus norvegicus. The experiment in a line: Toxic ulcerogenic effect in albino rat assessed as incidence of ulcer at 400 mg/kg, po. The class given is toxicity, organism-based. On the set-up: dose 400 mg/kg, route oral. The note with it: in vivo. A digest of the protocol: (§1)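 Rats (200–230 g) in groups of 10 were fasted 24 h, then given the compound orally. They were killed 5 h after dosing. Stomach and small intestine were examined under a microscope for hyperemia, epithelial shedding, petechiae, frank haemorrhage, and erosion or ulceration with or without perforation. Any of these criteria counted as ulcerogenic.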

For series [2], the system named is Rattus norvegicus. Description: Toxic ulcerogenic effect in albino rat assessed as incidence of ulcer at 100 mg/kg, po. The note with it: in vivo. On the set-up: dose 100 mg/kg, route oral. It is filed as toxicity, organism-based. In outline:
as §1

The subject of series [3] is Rattus norvegicus. The experiment in a line: Antiinflammatory activity in albino rat assessed as inhibition of carrageenan-induced paw edema at 80 mg/kg, po administered 30 mins prior to challenge relative to control. It is filed as functional. In outline:
(§2)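 Groups of five rats (200–230 g) were dosed orally. After 30 min, 0.2 ml of 1% carrageenan in 0.9% NaCl was injected subcutaneously into the hind-paw plantar aponeurosis. Paw volume was read by water plethysmometer before and at 3 h. % inhibition = (1 − vt/vc) × 100, using mean relative oedema changes against five carrageenan-only controls.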
(In general: In the carrageenan paw model, swelling and tenderness develop within hours.)

The test system of series [4] is Rattus norvegicus. The experiment in a line: Toxic ulcerogenic effect in albino rat assessed as incidence of hyperemia at 100 mg/kg, po. The note with it: in vivo. The class given is toxicity, organism-based. Set-up: dose 100 mg/kg, route oral. A digest of the protocol: as §1
Series [5] deals with Rattus norvegicus. The experiment in a line: Toxic ulcerogenic effect in albino rat assessed as incidence of hyperemia at 400 mg/kg, po. It is filed as toxicity, organism-based. Set-up: dose 400 mg/kg, route oral. As to conditions: in vivo. In outline: as §1
Series [6] has as its system Rattus norvegicus. Description: Toxic ulcerogenic effect in albino rat assessed as incidence of hyperemia at 200 mg/kg, po. It is filed as toxicity, organism-based. Set-up: dose 200 mg/kg, route oral. The note with it: in vivo. In outline:
as §1

Series [7] has as its system Rattus norvegicus. Description: Antiinflammatory activity in po dosed albino rat assessed as inhibition of carrageenan-induced paw edema administered 30 mins prior to challenge. The class given is functional.
Series [8] deals with Rattus norvegicus. The experiment in a line: Antiinflammatory activity in albino rat assessed as inhibition of carrageenan-induced paw edema at 40 mg/kg, po administered 30 mins prior to challenge relative to control. It is filed as functional. A digest of the protocol:
as §2

For series [9], the system named is Rattus norvegicus. Description: Toxic ulcerogenic effect in albino rat assessed as incidence of ulcer at 200 mg/kg, po. It is filed as toxicity, organism-based. On the set-up: dose 200 mg/kg, route oral. The note with it: in vivo. A digest of the protocol: as §1
Series [10] in a line: Acute toxicity in albino rat assessed as mortality after 24 hrs. The class given is organism-based. The note with it: in vivo, read-out: ALD50. A digest of the protocol: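 Albino rats (200–230 g), groups of 10, given test compounds intraperitoneally at several dose levels. Percent mortality per group recorded 24 h after dosing. ALD50 calculated from the mortality data by a previously described method.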

The subject of series [11] is Rattus norvegicus. Description: Antiinflammatory activity in albino rat assessed as inhibition of carrageenan-induced paw edema at 20 mg/kg, po administered 30 mins prior to challenge relative to control. It is filed as functional. In outline: as §2
The species entered for series [12] is Oryctolagus cuniculus. Description: Inhibition of cyclooxygenase in rabbit colon microsomes assessed as reduction in conversion of arachidonic acid to PGE2 at 10 uM by liquid scintillation spectrometry relative to control. A digest of the protocol: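 Rabbit distal colon mucosa (2–3 g) was homogenized in 0.1 M Tris pH 8.0, and the microsomal pellet was used fresh. Microsomes were incubated with the test agent for 10 min at 37 °C in Tris-HCl pH 8.0 with 2 mM reduced glutathione, L-tryptophan and hematin. Products were separated by isocratic HPLC (150 mM orthophosphoric acid pH 3.5, 30% acetonitrile; UV 214 nm), and PGE2-co-eluting radioactivity was counted by liquid scintillation.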

Molecules are shown by their SMILES.

By inhibition in vivo is commonly meant the change of the read-out against control, counted positive when it falls. The term ED50 denotes the dose that gives a 50% effect, or the effect in half of the subjects. Regarding `Clc1ccc(OCC2=NCCO2)cc1`, the Activity is 12% in series [1]; 10% in [2]; 30% in [4]; 90% in series [5]; 60% in [6]; 20% in series [9]. Moreover, the inhibition in vivo at 80 mg/kg in series [3] worked out at 94.1%. In series [7], the ED50 is 51.2 mg/kg. Also, the inhibition in vivo at 40 mg/kg in [8] is 48.2%. Further, the LD50 at 24 h in series [10] is above 1000 mg/kg. The inhibition in vivo at 20 mg/kg in series [11] turned out to be 30.3%.

As usually defined, the inhibition is the percentage by which the read-out fell short of the control. In the case of `Cc1cccc(OCC2=NCCO2)c1`, the Activity came out at 25% in series [1]; 15% in series [2]; 50% in series [4]; 90% in series [5]; 70% in series [6]; 20% in series [9]. Also, the inhibition in vivo at 80 mg/kg in [3] was 64.1%. In addition, in series [7], the ED50 amounted to 76.2 mg/kg. Besides, the inhibition in vivo at 40 mg/kg in series [8] was 44.6%. Besides, in series [10], the LD50 at 24 h was above 1000 mg/kg. The inhibition in series [12] turned out to be 70%. In addition, the inhibition in vivo at 20 mg/kg in [11] stood at 16.6%.

As for `O=[N+]([O-])c1ccccc1OCC1=NCCO1`, the Activity in series [1] turned out to be 45%; in series [2], 20%; in series [4], 30%; in series [5] it was 90%; in series [6] it was 55%; in series [9] it was 25%. The inhibition in vivo at 80 mg/kg in series [3] was 50.5%. The ED50 in series [7] stood at 70.1 mg/kg. The inhibition in vivo at 40 mg/kg in series [8] amounted to 35.5%. The LD50 at 24 h in [10] is above 1000 mg/kg. The inhibition in series [12] worked out at 30%. In addition, the inhibition in vivo at 20 mg/kg in series [11] was 20.5%.

For `O=[N+]([O-])c1ccc(OCC2=NCCO2)cc1`, the Activity came to 20% in series [1]; 10% in series [2]; 50% in [4]; 100% in series [5]; 70% in [6]; 15% in series [9]. The inhibition in vivo at 80 mg/kg in series [3] turned out to be 77.1%. The ED50 in series [7] was 60.5 mg/kg. Moreover, the inhibition in vivo at 40 mg/kg in [8] amounted to 30.4%. The LD50 at 24 h in series [10] was above 1000 mg/kg. Besides, in series [12], the inhibition amounted to 85%. Also, in series [11], the inhibition in vivo at 20 mg/kg amounted to 29.2%.

In the case of `Cc1cc(OCC2=NCCO2)ccc1Cl`, the Activity was found to be 40% in series [1]; 20% in series [2]; 50% in series [4]; 100% in series [5]; 70% in series [6]; 30% in series [9]. For the same molecule, the inhibition in vivo at 80 mg/kg in [3] came out at 77.1%. Also, the ED50 in series [7] was found to be 60.2 mg/kg. Besides, in series [8], the inhibition in vivo at 40 mg/kg was 45.4%. Also, in series [10], the LD50 at 24 h was above 1000 mg/kg. In addition, in series [12], the inhibition came out at 87%. For the same molecule, the inhibition in vivo at 20 mg/kg in series [11] is 22.2%.

Consider `CCCCC1C(=O)N(c2ccccc2)N(c2ccccc2)C1=O` [PHENYLBUTAZONE], for which the Activity in series [1] came out at 90%; in series [2], 30%; in series [4], 30%; in series [5], 90%; in [6] it was 60%; in [9], 60%. The inhibition in vivo at 80 mg/kg in series [3] stood at 57.2%. In addition, in [8], the inhibition in vivo at 40 mg/kg is 35.5%. Besides, the inhibition in [12] was 60%. Besides, the inhibition in vivo at 20 mg/kg in [11] amounted to 31.3%.

Turning to `Brc1ccccc1OCC1=NCCO1`, the Activity came out at 40% in series [1]; 10% in series [2]; 70% in series [4]; 100% in [5]; 90% in series [6]; 20% in series [9]. Besides, the inhibition in vivo at 80 mg/kg in series [3] amounted to 62.8%. For the same molecule, the ED50 in [7] was 62.5 mg/kg. The inhibition in vivo at 40 mg/kg in series [8] is 29.1%. Further, in series [10], the LD50 at 24 h is above 1000 mg/kg. The inhibition in series [12] is 40%. In [11], the inhibition in vivo at 20 mg/kg is 20.1%.

In the case of `COc1ccc(OCC2=NCCO2)cc1`, the Activity in series [1] was determined as 15%; in series [2], 5%; in series [4], 50%; in [5], 90%; in series [6], 70%; in series [9] it was 10%. The inhibition in vivo at 80 mg/kg in series [3] was determined as 64.1%. Also, in [7], the median effective dose (ED50) is 77.2 mg/kg. In addition, in series [8], the inhibition in vivo at 40 mg/kg was found to be 33.2%. In series [10], the LD50 at 24 h was above 1000 mg/kg. Moreover, the inhibition in [12] is 70%. The inhibition in vivo at 20 mg/kg in series [11] is 16.6%.
